pEC50, pKi: −log10 of the molar value.
Tests used:
[1] = molecular target: T1, Adenosine receptor A1 (Homo sapiens, UniProt P30542); assay: Displacement of [3H]DPCPX from human adenosine A1 receptor expressed in CHO cell membranes after 1 hr by beta scintillation counting analysis
T1 sequence (P30542 whole entry): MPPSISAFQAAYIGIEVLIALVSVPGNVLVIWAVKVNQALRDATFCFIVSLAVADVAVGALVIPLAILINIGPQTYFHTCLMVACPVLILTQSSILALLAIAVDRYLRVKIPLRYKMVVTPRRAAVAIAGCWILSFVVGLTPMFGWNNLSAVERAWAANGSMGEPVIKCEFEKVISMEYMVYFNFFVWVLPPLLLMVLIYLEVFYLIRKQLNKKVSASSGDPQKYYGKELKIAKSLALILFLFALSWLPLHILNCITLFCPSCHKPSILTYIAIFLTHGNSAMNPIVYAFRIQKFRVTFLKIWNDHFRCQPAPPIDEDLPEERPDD
Procedure, shortened: (§1)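 Membranes from CHO cells stably expressing human A1 receptor (5 μg protein) incubated with [3H]DPCPX in 25 mM Tris-HCl pH 7.4, 5 mM MgCl2, 0.1% CHAPS, 1 h at 25 °C; nonspecific binding with 100 μM CPA; GF/B filtration, three ice-cold washes, scintillation counting. Single 1 μM points from ≥2 experiments in duplicate; Ki by nonlinear regression (radioligand KD 1.6 nM), ≥3 experiments in duplicate.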

[2] = molecular target: Adenosine receptor A2a (Homo sapiens) (UniProt P29274); assay: Displacement of [3H]ZM241385 from human adenosine A2A receptor expressed in HEK293 cell membranes at 1 uM after 2 hrs by beta scintillation counting analysis relative to control
Procedure, shortened: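 HEK 293 membranes stably expressing human A2A receptor (25 μg protein) incubated with [3H]ZM241385 in 50 mM Tris-HCl pH 7.4, 2 h at 25 °C; compounds at 1 μM; nonspecific binding with 100 μM CPA; GF/B filtration, ice-cold washes, scintillation counting; ≥2 experiments in duplicate.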

[3] = molecular target: T2, Adenosine receptor A2b (Homo sapiens) (UniProt P29275); assay: Displacement of [3H]PSB603 from human adenosine A2B receptor expressed in CHO cell membranes at 1 uM after 2 hrs by beta scintillation counting analysis relative to control
T2 sequence (whole entry): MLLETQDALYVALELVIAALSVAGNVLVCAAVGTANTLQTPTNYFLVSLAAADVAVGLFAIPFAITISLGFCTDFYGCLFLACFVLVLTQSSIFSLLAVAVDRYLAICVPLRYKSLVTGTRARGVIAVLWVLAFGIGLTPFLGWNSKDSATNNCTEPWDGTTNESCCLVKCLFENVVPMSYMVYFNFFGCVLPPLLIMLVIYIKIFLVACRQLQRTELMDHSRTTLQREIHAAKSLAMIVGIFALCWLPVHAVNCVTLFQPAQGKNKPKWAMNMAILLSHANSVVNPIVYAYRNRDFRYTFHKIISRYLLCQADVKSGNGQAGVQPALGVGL

[4] = molecular target: T3, Adenosine receptor A3 (Homo sapiens) (UniProt P0DMS8); assay: Displacement of [3H]PSB11 from human adenosine A3 receptor expressed in CHO cell membranes at 1 uM after 2 hrs by beta scintillation counting analysis relative to control
T3 sequence (whole entry): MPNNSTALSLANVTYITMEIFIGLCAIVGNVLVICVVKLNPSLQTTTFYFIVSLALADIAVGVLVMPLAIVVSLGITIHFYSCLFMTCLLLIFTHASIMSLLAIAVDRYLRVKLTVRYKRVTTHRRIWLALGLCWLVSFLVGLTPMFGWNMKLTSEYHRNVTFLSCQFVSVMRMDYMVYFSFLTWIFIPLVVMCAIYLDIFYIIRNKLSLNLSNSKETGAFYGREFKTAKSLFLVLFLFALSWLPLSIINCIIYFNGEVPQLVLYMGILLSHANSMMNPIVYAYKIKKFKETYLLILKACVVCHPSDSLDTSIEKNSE
Procedure, shortened: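 CHO membranes stably expressing human A3 receptor (45 μg protein) incubated with [3H]PSB11 and 1 μM compound in 50 mM Tris-HCl pH 8.0, 10 mM MgCl2, 1 mM EDTA, 0.01% CHAPS, 2 h at 25 °C; nonspecific binding with 100 μM NECA; filtration, washes without CHAPS, scintillation counting; ≥2 experiments in duplicate.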

[5] = molecular target: T4, Adenosine receptor A1 (Homo sapiens) (UniProt P30542); assay: Ratio for displacement of [3H]DPCPX from human adenosine A1 receptor expressed in CHO cell membranes at 10 times Ki after 15 mins by dual-point competition association assay to ratio for displacement of [3H]DPCPX from human adenosine A1 receptor expressed in CHO cell membranes 10 times Ki after 120 mins by dual-point competition association assay
T4 sequence (whole entry): T1 sequence (P30542 whole entry)

[6] = molecular target: T4, Adenosine receptor A1 (Homo sapiens); assay: Agonist activity human adenosine A1 receptor expressed in CHO cell membranes assessed as stimulation of [35S]GTPgammaS binding preincubated for 30 mins followed by radioligand addition measured after 90 mins by beta scintillation counting analysis relative to N6-cyclopentyladenosine; type: functional
[7] = molecular target: T1, Adenosine receptor A1; assay: Agonist activity human adenosine A1 receptor expressed in CHO cell membranes assessed as stimulation of [35S]GTPgammaS binding preincubated for 30 mins followed by radioligand addition measured after 90 mins by beta scintillation counting analysis; type: functional
[8] = molecular target: T4, Adenosine receptor A1 (Homo sapiens); assay: Displacement of [3H]DPCPX from human adenosine A1 receptor expressed in CHO cell membranes assessed as residence time on receptor at 10 times Ki after 90 mins by competition association assay
[9] = molecular target: T4, Adenosine receptor A1 (Homo sapiens); assay: Displacement of [3H]DPCPX from human adenosine A1 receptor expressed in CHO cell membranes at 1 uM after 1 hr by beta scintillation counting analysis relative to control; procedure, shortened: as §1
[10] = molecular target: T1, Adenosine receptor A1; assay: Agonist activity at adenosine A1 receptor (unknown origin) expressed in CHO cells assessed as […] in intracellular cAMP level by RIA; type: functional, cell-based
[11] = molecular target: T1, Adenosine receptor A1; assay: Agonist activity at human adenosine A1 receptor expressed in HEK293 cells assessed as […] in intracellular cAMP level after 30 mins by EIA; type: functional, cell-based
[12] = molecular target: T4, Adenosine receptor A1 (Homo sapiens); assay: Agonist activity human adenosine A1 receptor expressed in CHO cell membranes assessed as stimulation of [35S]GTPgammaS binding at 100 times Ki preincubated for 30 mins followed by radioligand addition measured after 90 mins by beta scintillation counting analysis relative to N6-cyclopentyladenosine; type: functional
[13] = molecular target: T5, Adenosine receptor A2b (Homo sapiens, UniProt P29275); assay: Displacement of [3H]PSB603 from human adenosine A2B receptor expressed in CHO cell membranes after 2 hrs by beta scintillation counting analysis
T5 sequence (P29275 whole entry): T2 sequence (whole entry)

Chain of Adenosine receptor A2a (Homo sapiens) (P29274 whole entry): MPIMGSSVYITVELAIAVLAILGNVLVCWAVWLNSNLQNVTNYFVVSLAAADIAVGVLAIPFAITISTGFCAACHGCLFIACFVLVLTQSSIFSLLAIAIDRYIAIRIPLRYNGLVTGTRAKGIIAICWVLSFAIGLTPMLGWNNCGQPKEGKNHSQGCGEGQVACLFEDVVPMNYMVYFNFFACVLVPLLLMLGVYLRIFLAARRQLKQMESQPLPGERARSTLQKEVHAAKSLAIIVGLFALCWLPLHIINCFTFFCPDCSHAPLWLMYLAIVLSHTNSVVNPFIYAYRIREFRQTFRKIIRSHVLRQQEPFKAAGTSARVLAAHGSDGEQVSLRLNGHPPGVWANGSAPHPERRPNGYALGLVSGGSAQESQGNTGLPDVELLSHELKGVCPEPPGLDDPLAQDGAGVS

Row | Compound | pKi [1] | Ratio [5] | TIME [8] [h] | further results
1 | N#Cc1c(N)nc(SCc2csc(-c3ccc(Cl)cc3)n2)nc1-c1ccc2c(c1)OCO2 | 7.85 | 1.64 | 0.857 | inhibition [2]: 4.5%; inhibition [3]: 0%; inhibition [4]: 4.5%; Emax [6]: 71%; pEC50 [7]: 8.31
2 | N#Cc1c(N)nc(SCc2csc(-c3ccc([N+](=O)[O-])cc3)n2)nc1-c1ccc2c(c1)OCO2 | 7.96 | 0.95 |  | 
3 | N#Cc1c(N)nc(SCc2csc(-c3ccccc3F)n2)nc1-c1ccc2c(c1)OCO2 | 7.92 | 1.46 | 0.375 | 
4 | N#Cc1c(N)nc(SCc2csc(-c3ccc(Cl)c(Cl)c3)n2)nc1-c1ccc2c(c1)OCO2 |  |  |  | inhibition [9]: 23%
5 | N#Cc1c(N)nc(SCc2coc(-c3ccc(F)cc3)n2)nc1-c1ccc2c(c1)OCO2 | 7.70 | 1.01 |  | 
6 | N#Cc1c(N)nc(SCc2csc(-c3ccc(Cl)cc3)n2)c(C#N)c1-c1ccc(OCCO)cc1 [CAPADENOSON] |  | 1.42 |  | pEC50 [10]: 10.00
7 | CCOc1ccc(-c2nc(SCc3csc(-c4ccc(Cl)cc4)n3)nc(N)c2C#N)cc1 |  |  |  | inhibition [9]: 49%
8 | CCN(CC)CCN1CCN(C(=O)CCc2cccc(CSc3nc(N)c(C#N)c(-c4ccc(NC(C)=O)cc4)n3)n2)CC1 |  |  |  | pEC50 [11]: 9.00
9 | COc1ccc(-c2nc(CSc3nc(N)c(C#N)c(-c4ccc5c(c4)OCO5)n3)cs2)cc1 | 8.74 | 1 |  | inhibition [2]: 3.2%; inhibition [3]: 3.5%; inhibition [4]: 11%; Emax [6]: 104%; pEC50 [7]: 8.72
10 | N#Cc1c(N)nc(SCc2csc(C3CCCCC3)n2)nc1-c1ccc2c(c1)OCO2 | 8.20 | 1.17 |  | 
11 | N#Cc1c(N)nc(SCc2coc(-c3ccc(Cl)cc3)n2)nc1-c1ccc2c(c1)OCO2 | 7.82 | 1.17 |  | 
12 | N#Cc1c(N)nc(SCc2csc(-c3cccc(Cl)c3)n2)nc1-c1ccc2c(c1)OCO2 | 7.38 | 1.24 | 0.5 | 
13 | CN(C)c1ccc(-c2nc(SCc3csc(-c4ccc(Cl)cc4)n3)nc(N)c2C#N)cc1 | 6.63 |  |  | 
14 | N#Cc1c(N)nc(SCc2csc(-c3ccc(C(F)(F)F)cc3)n2)nc1-c1ccc2c(c1)OCO2 | 7.74 | 1.2 |  | 
15 | N#Cc1c(N)nc(SCc2csc(-c3ccc(Cl)cc3)n2)nc1-c1ccc(OC(F)(F)F)cc1 | 6.73 |  |  | 
16 | N#Cc1c(N)nc(SCc2csc(-c3ccc(Cl)cc3)n2)nc1-c1ccccc1 | 8.05 | 1.24 | 0.538 | 
17 | N#Cc1c(N)nc(SCc2csc(-c3ccc(Cl)cc3)n2)nc1-c1ccc(OCCO)cc1 | 8.32 | 1.18 |  | inhibition [2]: 10%; inhibition [3]: 3.5%; inhibition [4]: 3%; Emax [6]: 99%; pEC50 [7]: 7.92

Row | Compound | pKi [1] | Ratio [5] | TIME [8] [h] | further results
18 | N#Cc1c(N)nc(SCc2csc(-c3ccc(Br)cc3)n2)nc1-c1ccc2c(c1)OCO2 | 8.28 | 1.67 | 0.983 | inhibition [2]: 2.9%; inhibition [3]: 1.7%; inhibition [4]: -1.8%; Emax [6]: 60%; pEC50 [7]: 8.34
19 | Cc1ccc(-c2nc(CSc3nc(N)c(C#N)c(-c4ccc5c(c4)OCO5)n3)cs2)cc1 | 8.51 | 1.15 |  | 
20 | N#Cc1c(N)nc(SCc2csc(-c3ccccc3Cl)n2)nc1-c1ccc2c(c1)OCO2 | 7.12 | 1.29 | 0.588 | 
21 | N#Cc1c(N)nc(SCc2csc(-c3ccc(I)cc3)n2)nc1-c1ccc2c(c1)OCO2 | 8.00 | 1.4 | 1.06 | inhibition [2]: 2.5%; inhibition [3]: 7.5%; inhibition [4]: 9%; Emax [6]: 82%; pEC50 [7]: 8.02
22 | N#Cc1c(N)nc(SCc2csc(-c3ccc(Cl)cc3)n2)nc1-c1ccc(O)cc1 | 7.82 | 0.99 |  | 
23 | N#Cc1c(N)nc(SCc2cscn2)nc1-c1ccc2c(c1)OCO2 | 8.01 | 0.93 |  | inhibition [2]: 31%; inhibition [4]: 35%; Emax [12]: 27%; pKi [13]: 7.38
24 | N#Cc1c(N)nc(SCc2csc(N3CCOCC3)n2)nc1-c1ccc2c(c1)OCO2 | 8.72 | 0.81 | 0.02 | inhibition [2]: 21%; inhibition [3]: 12%; inhibition [4]: 18%; Emax [6]: 65%; pEC50 [7]: 8.74
25 | N#Cc1c(N)nc(SCc2csc(-c3ccccc3)n2)nc1-c1ccc2c(c1)OCO2 | 8.62 | 1.1 |  | inhibition [2]: -2%; inhibition [3]: 20%; inhibition [4]: 24%; Emax [6]: 84%; pEC50 [7]: 8.34
26 | N#Cc1c(N)nc(SCc2csc(-c3ccc(F)cc3)n2)nc1-c1ccc2c(c1)OCO2 | 8.17 | 1.22 | 0.575 | 
27 | N#Cc1c(N)nc(SCc2csc(-c3cccc(F)c3)n2)nc1-c1ccc2c(c1)OCO2 | 7.85 | 1.24 | 0.55 | 
28 | COc1ccc(-c2nc(SCc3csc(-c4ccc(Cl)cc4)n3)nc(N)c2C#N)cc1 |  |  |  | inhibition [9]: 73%
29 | N#Cc1c(N)nc(SCc2coc(-c3cccc(F)c3)n2)nc1-c1ccc2c(c1)OCO2 | 7.82 | 1.24 | 0.0508 | 
30 | Cc1ccc(-c2nc(SCc3csc(-c4ccc(Cl)cc4)n3)nc(N)c2C#N)cc1 |  |  |  | inhibition [9]: 44%
31 | N#Cc1c(N)nc(SCc2csc(-c3ccc4c(c3)OCO4)n2)nc1-c1ccc2c(c1)OCO2 | 8.60 | 0.93 |  | 
32 | CC(=O)Nc1ccc(-c2nc(SCc3csc(-c4ccc(Cl)cc4)n3)nc(N)c2C#N)cc1 | 7.85 | 0.97 |  | inhibition [2]: 44%; inhibition [3]: 2.5%; inhibition [4]: 5.5%; Emax [6]: 112%; pEC50 [7]: 8.41
33 | N#Cc1c(N)nc(SCc2c[nH]cn2)nc1-c1ccc2c(c1)OCO2 | 7.08 | 1.15 |  | 

— ChEMBL document CHEMBL3232854, “Agonists for the adenosine A1 receptor with tunable residence time. A Case for nonribose 4-amino-6-aryl-5-cyano-2-thiopyrimidines” (J Med Chem, 2014)
